# In ChEMBL document CHEMBL3875165, “Novel broad-spectrum and long-acting parenteral cephalosporins having an acyl cyanamide moiety at the C-3 terminal: Synthesis and structure-activity relationships” (Eur J Med Chem, 2016):
# What was measured:
# Staphylococcus aureus [1] = test: Antibacterial activity against Staphylococcus aureus SMITH; assay type: functional
# Outline: (§1)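 Agar dilution MIC on Sensitivity Disk Agar-N with 2-fold serial drug dilutions. Overnight Mueller Hinton broth cultures were diluted to about 10^6 CFU/mL, and 1 µL spots were applied. Plates were incubated 20 h at 37 °C before scoring.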
# Pseudomonas aeruginosa [2] = test: Antibacterial activity against Pseudomonas aeruginosa PAO1; assay type: functional; outline: as §1
# Pseudomonas aeruginosa [3] = test: Antibacterial activity against Pseudomonas aeruginosa SA24; assay type: functional; outline: as §1
# Staphylococcus aureus [4] = test: Antibacterial activity against methicillin-resistant Staphylococcus aureus SR3626; assay type: functional
# Outline: (§2)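 Agar dilution on Sensitivity Disk Agar-N. Overnight Mueller Hinton broth cultures were diluted to about 10^6 CFU/mL, and 1 µL spots were placed on agar plates holding 2-fold serial dilutions of antibiotic. Plates were incubated 20 h at 37 °C and then MICs were scored.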
# Escherichia coli [5] = test: Antibacterial activity against Escherichia coli NIHJ JC-2; assay type: functional; outline: as §1
# Staphylococcus aureus [6] = test: Antibacterial activity against methicillin-resistant Staphylococcus aureus SR2030; assay type: functional; outline: as §2
# Haemophilus influenzae [7] = test: Antibacterial activity against beta-lactamase non-producing penicillin-resistant Haemophilus influenzae SR11435 after 20 hrs by agar dilution method; assay type: functional; settings: SR11435, 20 h; outline: as §2
# Streptococcus pneumoniae [8] = test: Antibacterial activity against penicillin-susceptible Streptococcus pneumoniae SR16605 after 20 hrs by agar dilution method; assay type: functional; settings: SR16605, 20 h; outline: as §2
# [9] = AUC (0 to infinity) in monkey at 20 mg/kg, iv administered as bolus dose by HPLC method; assay type: ADME, organism-based, Macaca mulatta; parameters: dose 20 mg/kg, time infinity, route intravenous; settings: rhesus monkey, in vivo
# Outline: (§3)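 Three monkeys per group received a single iv bolus of 20 mg/kg (1 mL/kg). Plasma levels were measured by HPLC. AUC0-∞, CLtot and T1/2 came from a 2-compartment fit.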
# Streptococcus pneumoniae [10] = test: Antibacterial activity against penicillin-resistant Streptococcus pneumoniae SR16675 after 20 hrs by agar dilution method; assay type: functional; settings: SR16675, 20 h; outline: as §2
# [11] = Half life in mouse at 20 mg/kg, iv administered as bolus dose by band-culture bioassay; settings: in vivo
# Haemophilus influenzae [12] = test: Antibacterial activity against beta-lactamase non-producing penicillin-resistant Haemophilus influenzae SR24106 after 20 hrs by agar dilution method; assay type: functional; settings: SR24106, 20 h; outline: as §2
# [13] = Protein binding in cynomolgus monkey plasma after 30 mins by ultra-filtration method; assay type: ADME, cell-free, Macaca fascicularis; settings: read-out: PPB (converted)
# Outline: (§4)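 Mouse or monkey plasma was adjusted to pH 7 with CO2 and spiked with compound to a final 10 µg/ml. It was incubated 30 min at 37 °C, then ultrafiltered by centrifugation at 3200 rpm for 30 min at 25 °C. Free drug in the filtrate was measured by bioassay to give the bound fraction.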
# Streptococcus pneumoniae [14] = test: Antibacterial activity against penicillin-resistant Streptococcus pneumoniae SR16750 after 20 hrs by agar dilution method; assay type: functional; settings: SR16750, 20 h; outline: as §2
# [15] = Total clearance in mouse at 20 mg/kg, iv administered as bolus dose by band-culture bioassay; settings: in vivo
# [16] = Half life in monkey at 20 mg/kg, iv administered as bolus dose by HPLC method; assay type: ADME, organism-based, Macaca mulatta; settings: rhesus monkey, in vivo; outline: as §3
# Moraxella catarrhalis = test: Antibacterial activity against Moraxella catarrhalis SR24290 after 20 hrs by agar dilution method; assay type: functional; settings: SR24290, 20 h; outline: as §1
# [17] = Total clearance in monkey at 20 mg/kg, iv administered as bolus dose by HPLC method; assay type: ADME, organism-based, Macaca mulatta; settings: rhesus monkey, in vivo; outline: as §3
# [18] = Protein binding in ICR mouse plasma after 30 mins by ultra-filtration method; assay type: ADME, cell-free; settings: read-out: PPB (converted); outline: as §4
# Streptococcus pneumoniae [19] = test: Antibacterial activity against penicillin-susceptible Streptococcus pneumoniae SR16605 infected in sc dosed mouse assessed as protection against bacterial infection by measuring increase in mouse survival administered 1 and 5 hrs post infection measured after 7 days; assay type: functional
# Outline: (§5)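 Mouse septicemia model in six-week-old male Jcl:ICR mice (19 to 25 g). Mice were infected intraperitoneally with 0.5 mL of S. pneumoniae suspension in hog mucin. Compound was given subcutaneously 1 and 5 h after infection. Mortality was recorded over 7 days, and ED50 with 90% confidence limits was derived by the logit method.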
# Streptococcus pneumoniae [20] = test: Antibacterial activity against penicillin-resistant Streptococcus pneumoniae SR16754 infected in sc dosed mouse assessed as protection against bacterial infection by measuring increase in mouse survival administered 1 and 5 hrs post infection measured after 7 days; assay type: functional; outline: as §5
# Streptococcus pneumoniae [21] = test: Antibacterial activity against penicillin-resistant Streptococcus pneumoniae SR16754 after 20 hrs by agar dilution method; assay type: functional; settings: SR16754, 20 h; outline: as §2
# [22] = AUC (0 to infinity) in mouse at 20 mg/kg, iv administered as bolus dose by band-culture bioassay; settings: in vivo
# Streptococcus pneumoniae [23] = test: Potency index, ratio of Ceftriaxone MIC to compound MIC for penicillin-susceptible Streptococcus pneumoniae SR16605; assay type: functional
# Staphylococcus aureus [24] = test: Antibacterial activity against Staphylococcus aureus SMITH after 20 hrs by agar dilution method; assay type: functional; outline: as §1
# Escherichia coli [25] = test: Antibacterial activity against Escherichia coli NIHJ JC-2 after 20 hrs by agar dilution method; assay type: functional; settings: NIHJ JC-2, 20 h; outline: as §1
compound,measurement,setting,value
CCO/N=C(\C(=O)N[C@@H]1C(=O)N2C(C(=O)[O-])=C(C[n+]3ccc(-c4cc[nH]c4)cc3)CS[C@H]12)c1nsc(N)n1,MIC,Staphylococcus aureus [1],0.4 µg/mL
same,MIC,Pseudomonas aeruginosa [2],0.8 µg/mL
same,MIC,Pseudomonas aeruginosa [3],0.8 µg/mL
same,MIC,Staphylococcus aureus [4],6.3 µg/mL
same,MIC,Escherichia coli [5],0.02 µg/mL
same,MIC,Staphylococcus aureus [6],1.6 µg/mL
CCO/N=C(\C(=O)N[C@@H]1C(=O)N2C(C(=O)[O-])=C(/C=C/C[n+]3ccc(-c4nc(/C([O-])=N/C#N)cs4)cc3)CS[C@H]12)c1csc(N)n1.[Na+],MIC,Haemophilus influenzae [7],0.031 µg/mL
same,MIC,Streptococcus pneumoniae [8],0.008 µg/mL
same,AUC,[9],37500 ng·h/mL
same,MIC,Streptococcus pneumoniae [10],0.25 µg/mL
same,half-life,[11],0.67 h
same,MIC,Haemophilus influenzae [12],0.063 µg/mL
same,fraction unbound at 0.5 h,[13],0.27
same,MIC,Streptococcus pneumoniae [14],0.25 µg/mL
same,clearance,[15],16 mL/min/kg
same,half-life,[16],3.88 h
same,MIC,Moraxella catarrhalis,1 µg/mL
same,clearance,[17],0.49 mL/min/kg
same,fraction unbound at 0.5 h,[18],0.81
same,ED50,Streptococcus pneumoniae [19],0.017 mg/kg
same,ED50,Streptococcus pneumoniae [20],0.71 mg/kg
same,MIC,Streptococcus pneumoniae [21],0.25 µg/mL
same,AUC(0-inf),[22],20900 ng·h/mL
same,Ratio,Streptococcus pneumoniae [23],2 - 3
same,MIC,Staphylococcus aureus [24],0.5 µg/mL
same,MIC,Escherichia coli [25],0.063 µg/mL
CO/N=C(\C(=O)N[C@@H]1C(=O)N2C(C(=O)[O-])=C(C[n+]3ccn4ncccc43)CS[C@H]12)c1nsc(N)n1 [CEFOZOPRAN],AUC,[9],15000 ng·h/mL
same,half-life,[11],0.4 h
same,MIC,Staphylococcus aureus [1],0.8 µg/mL
same,MIC,Pseudomonas aeruginosa [2],0.8 µg/mL
same,half-life,[16],1.2 h
same,MIC,Pseudomonas aeruginosa [3],0.4 µg/mL
same,MIC,Staphylococcus aureus [4],50 µg/mL
same,AUC(0-inf),[22],30300 ng·h/mL
same,MIC,Escherichia coli [5],0.05 µg/mL
same,MIC,Staphylococcus aureus [6],12.5 µg/mL
CCO/N=C(\C(=O)N[C@@H]1C(=O)N2C(C(=O)[O-])=C(/C=C/C[n+]3ccc(-c4cc(/C([O-])=N/C#N)[nH]n4)cc3)CS[C@H]12)c1csc(N)n1.[Na+],MIC,Haemophilus influenzae [7],0.063 µg/mL
same,AUC,[9],35400 ng·h/mL
same,MIC,Streptococcus pneumoniae [10],0.125 µg/mL
same,half-life,[11],1.03 h
same,MIC,Haemophilus influenzae [12],0.125 µg/mL
same,fraction unbound at 0.5 h,[13],0.27
same,MIC,Streptococcus pneumoniae [14],0.25 µg/mL
same,clearance,[15],19.2 mL/min/kg
same,half-life,[16],4.43 h
same,MIC,Moraxella catarrhalis,2 µg/mL
same,clearance,[17],0.48 mL/min/kg
same,fraction unbound at 0.5 h,[18],0.75
same,AUC(0-inf),[22],17400 ng·h/mL
same,MIC,Staphylococcus aureus [24],0.25 µg/mL
same,MIC,Escherichia coli [25],0.125 µg/mL
CCO/N=C(\C(=O)N[C@@H]1C(=O)N2C(C(=O)[O-])=C(/C=C/C[n+]3ccc(/C([O-])=N/C#N)cc3)CS[C@H]12)c1csc(N)n1.[Na+],MIC,Haemophilus influenzae [7],0.063 µg/mL
same,AUC,[9],9700 ng·h/mL
same,MIC,Streptococcus pneumoniae [10],0.25 µg/mL
same,half-life,[11],0.72 h
same,MIC,Haemophilus influenzae [12],0.125 µg/mL
same,fraction unbound at 0.5 h,[13],0.59
same,MIC,Streptococcus pneumoniae [14],0.5 µg/mL
same,clearance,[15],22.9 mL/min/kg
same,half-life,[16],1.22 h
same,MIC,Moraxella catarrhalis,1 µg/mL
same,clearance,[17],1.84 mL/min/kg
same,fraction unbound at 0.5 h,[18],0.92
same,AUC(0-inf),[22],14600 ng·h/mL
same,MIC,Staphylococcus aureus [24],0.5 µg/mL
same,MIC,Escherichia coli [25],0.25 µg/mL
CCO/N=C(\C(=O)N[C@@H]1C(=O)N2C(C(=O)[O-])=C(/C=C/C[n+]3ccc4sc(/C([O-])=N/C#N)nc4c3)CS[C@H]12)c1csc(N)n1.[Na+],MIC,Haemophilus influenzae [7],0.063 µg/mL
same,AUC,[9],24500 ng·h/mL
same,MIC,Streptococcus pneumoniae [10],0.125 µg/mL
same,half-life,[11],0.7 h
same,MIC,Haemophilus influenzae [12],0.063 µg/mL
same,fraction unbound at 0.5 h,[13],0.16
same,MIC,Streptococcus pneumoniae [14],0.25 µg/mL
same,clearance,[15],14 mL/min/kg
same,half-life,[16],2.86 h
same,MIC,Moraxella catarrhalis,0.5 µg/mL
same,clearance,[17],0.68 mL/min/kg
same,fraction unbound at 0.5 h,[18],0.59
same,AUC(0-inf),[22],23700 ng·h/mL
same,MIC,Staphylococcus aureus [24],0.5 µg/mL
same,MIC,Escherichia coli [25],0.25 µg/mL
CCO/N=C(\C(=O)N[C@@H]1C(=O)N2C(C(=O)[O-])=C(/C=C/C[n+]3ccc(-c4c[nH]c(/C([O-])=N/C#N)c4C)cc3)CS[C@H]12)c1csc(N)n1.[Na+],MIC,Haemophilus influenzae [7],0.063 µg/mL
same,AUC,[9],42200 ng·h/mL
same,MIC,Streptococcus pneumoniae [10],0.125 µg/mL
same,half-life,[11],0.86 h
same,MIC,Haemophilus influenzae [12],0.125 µg/mL
same,fraction unbound at 0.5 h,[13],0.16
same,MIC,Streptococcus pneumoniae [14],0.125 µg/mL
same,clearance,[15],15.2 mL/min/kg
same,half-life,[16],5.19 h
same,MIC,Moraxella catarrhalis,4 µg/mL
same,clearance,[17],0.4 mL/min/kg
same,fraction unbound at 0.5 h,[18],0.54
same,AUC(0-inf),[22],22000 ng·h/mL
same,MIC,Staphylococcus aureus [24],0.25 µg/mL
same,MIC,Escherichia coli [25],0.125 µg/mL
